In ChEMBL document CHEMBL1671627, “Increasing trends in antimicrobial resistance among clinically important anaerobes and Bacteroides fragilis isolates causing nosocomial infections: emerging resistance to carbapenems” (2008):
In brackets after ≈: the same amount, converted by molar mass.

Tests used:
Fusobacterium nucleatum [1] = experiment: Antibacterial activity against Fusobacterium nucleatum assessed as susceptible isolates by CLSI agar dilution method in presence of clavulanate; assay type: functional
Procedure, shortened: (§1)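 Agar dilution per CLSI guidelines on nonduplicate anaerobic bloodstream isolates collected at NTUH, January to December 2006. Isolates were spotted by Steers replicator onto supplemented Brucella blood agar and incubated anaerobically for 48 h at 35°C. MIC was the lowest drug concentration that inhibited growth. B. fragilis ATCC 25285, B. thetaiotaomicron ATCC 29741 and E. lentum ATCC 43055 were run as QC in each run.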

[2] = test system: Bacteroides thetaiotaomicron; experiment: Antibacterial activity against beta-lactamase producing Bacteroides thetaiotaomicron assessed as resistant isolates by CLSI agar dilution method in presence of clavulanate; assay type: functional
Procedure, shortened: (§2)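 207 nonduplicate anaerobic blood isolates from patients with bloodstream infections at NTUH, collected January–December 2006. MICs were determined by agar dilution following CLSI guidelines. Inocula were applied with a Steers replicator onto supplemented Brucella blood agar and incubated 48 h at 35°C in an anaerobic chamber. MIC was the lowest concentration inhibiting growth. B. fragilis ATCC 25285, B. thetaiotaomicron ATCC 29741 and E. lentum ATCC 43055 served as controls in each run.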

[3] = test system: Prevotella melaninogenica; experiment: Antibacterial activity against Prevotella melaninogenica assessed as resistant isolates by CLSI agar dilution method in presence of clavulanate; assay type: functional; procedure, shortened: as §2
Prevotella buccae [4] = experiment: Antibacterial activity against Prevotella buccae assessed as resistant isolates by CLSI agar dilution method in presence of clavulanate; assay type: functional, Segatella buccae; procedure, shortened: as §2
Finegoldia magna [5] = experiment: Antibacterial activity against beta-lactamase producing Finegoldia magna assessed as susceptible isolates by CLSI agar dilution method in presence of clavulanate; assay type: functional
Procedure, shortened: (§3)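 CLSI agar dilution MICs for anaerobic blood isolates (nonduplicate) collected from bloodstream-infection patients at a Taiwanese tertiary hospital, January–December 2006. Isolates were spotted by Steers replicator onto supplemented Brucella blood agar and incubated anaerobically for 48 h at 35°C. MIC was the lowest drug concentration inhibiting growth. Each run included B. fragilis ATCC 25285, B. thetaiotaomicron ATCC 29741 and E. lentum ATCC 43055 as quality-control strains.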

[6] = test system: Clostridium paraputrificum; experiment: Antibacterial activity against beta-lactamase producing Clostridium paraputrificum by CLSI agar dilution method in presence of clavulanate; assay type: functional; procedure, shortened: as §3
Finegoldia magna [7] = experiment: Antibacterial activity against beta-lactamase producing Finegoldia magna assessed as resistant isolates by CLSI agar dilution method in presence of clavulanate; assay type: functional; procedure, shortened: as §2
Bacteroides caccae = experiment: Antibacterial activity against beta-lactamase producing Bacteroides caccae assessed as resistant isolates by CLSI agar dilution method in presence of clavulanate; assay type: functional; procedure, shortened: as §2
[8] = test system: Peptostreptococcus anaerobius; experiment: Antibacterial activity against beta-lactamase producing Peptostreptococcus anaerobius assessed as resistant isolates by CLSI agar dilution method in presence of clavulanate; assay type: functional; procedure, shortened: as §2
[9] = test system: Peptostreptococcus anaerobius; experiment: Antibacterial activity against beta-lactamase producing Peptostreptococcus anaerobius by CLSI agar dilution method in presence of clavulanate; assay type: functional; procedure, shortened: as §3
Prevotella intermedia = experiment: Antibacterial activity against Prevotella intermedia by CLSI agar dilution method in presence of clavulanate; assay type: functional; procedure, shortened: as §1
Prevotella buccae [10] = experiment: Antibacterial activity against Prevotella buccae by CLSI agar dilution method in presence of clavulanate; assay type: functional; conditions: Segatella buccae; procedure, shortened: as §1
Bacteroides fragilis = experiment: Antibacterial activity against Bacteroides fragilis assessed as susceptible isolates by CLSI agar dilution method in presence of clavulanate; assay type: functional; procedure, shortened: as §1
Prevotella bivia [11] = experiment: Antibacterial activity against Prevotella bivia assessed as susceptible isolates by CLSI agar dilution method in presence of clavulanate; assay type: functional; procedure, shortened: as §1
[12] = test system: Clostridium paraputrificum; experiment: Antibacterial activity against beta-lactamase producing Clostridium paraputrificum assessed as susceptible isolates by CLSI agar dilution method; assay type: functional
Finegoldia magna [13] = experiment: Antibacterial activity against beta-lactamase producing Finegoldia magna assessed as susceptible isolates by CLSI agar dilution method; assay type: functional
[14] = test system: Bacteroides thetaiotaomicron; experiment: Antibacterial activity against beta-lactamase producing Bacteroides thetaiotaomicron assessed as susceptible isolates by CLSI agar dilution method in presence of Tazobactam; assay type: functional; procedure, shortened: as §1
Prevotella bivia [15] = experiment: Antibacterial activity against Prevotella bivia assessed as resistant isolates by CLSI agar dilution method in presence of Tazobactam; assay type: functional; procedure, shortened: as §2
Parvimonas micra = experiment: Antibacterial activity against beta-lactamase producing Micromonas micros by CLSI agar dilution method in presence of Tazobactam; assay type: functional; procedure, shortened: as §3
[16] = test system: Peptostreptococcus anaerobius; experiment: Antibacterial activity against beta-lactamase producing Peptostreptococcus anaerobius by CLSI agar dilution method; assay type: functional
Clostridium septicum [17] = experiment: Antibacterial activity against beta-lactamase producing Clostridium septicum assessed as resistant isolates by CLSI agar dilution method; assay type: functional
Fusobacterium nucleatum [18] = experiment: Antibacterial activity against Fusobacterium nucleatum assessed as susceptible isolates by CLSI agar dilution method; assay type: functional
[19] = test system: Prevotella melaninogenica; experiment: Antibacterial activity against Prevotella melaninogenica assessed as susceptible isolates by CLSI agar dilution method; assay type: functional
Clostridium tertium [20] = experiment: Antibacterial activity against beta-lactamase producing Clostridium tertium assessed as resistant isolates by CLSI agar dilution method; assay type: functional
[21] = test system: Bacteroides thetaiotaomicron; experiment: Antibacterial activity against beta-lactamase producing Bacteroides thetaiotaomicron assessed as resistant isolates by CLSI agar dilution method in presence of Tazobactam; assay type: functional; procedure, shortened: as §2
[22] = test system: Bacteroides thetaiotaomicron; experiment: Antibacterial activity against beta-lactamase producing Bacteroides thetaiotaomicron by CLSI agar dilution method in presence of Tazobactam; assay type: functional; procedure, shortened: as §1
Prevotella buccae [23] = experiment: Antibacterial activity against Prevotella buccae assessed as susceptible isolates by CLSI agar dilution method in presence of Tazobactam; assay type: functional, Segatella buccae; procedure, shortened: as §1
Clostridium tertium [24] = experiment: Antibacterial activity against beta-lactamase producing Clostridium tertium assessed as susceptible isolates by CLSI agar dilution method; assay type: functional
Prevotella bivia [25] = experiment: Antibacterial activity against Prevotella bivia assessed as resistant isolates by CLSI agar dilution method; assay type: functional
Clostridium septicum [26] = experiment: Antibacterial activity against beta-lactamase producing Clostridium septicum by CLSI agar dilution method in presence of Tazobactam; assay type: functional; procedure, shortened: as §3
[27] = test system: Peptoniphilus asaccharolyticus; experiment: Antibacterial activity against beta-lactamase producing Peptoniphilus asaccharolyticus assessed as susceptible isolates by CLSI agar dilution method; assay type: functional
[28] = test system: Clostridium paraputrificum; experiment: Antibacterial activity against beta-lactamase producing Clostridium paraputrificum assessed as resistant isolates by CLSI agar dilution method in presence of Tazobactam; assay type: functional; procedure, shortened: as §2

Work on `CC1(C)S[C@@H]2[C@H](NC(=O)[C@H](N)c3ccc(O)cc3)C(=O)N2[C@H]1C(=O)O` [AMOXICILLIN] yielded an Activity (Fusobacterium nucleatum [1]) of 89%, an Activity [2] of 33% and an Activity [3] of 6%. For the same compound, the Activity (Prevotella buccae [4]) was 6%, the Activity (Finegoldia magna [5]) was 94% and the MIC50 [6] was 0.5 µg/mL. The MIC90 [6] was 2 µg/mL, the Activity (Finegoldia magna [7]) was 3% and the Activity (Bacteroides caccae) was 30%. The Activity [8] was 3%, the MIC50 [9] was 0.25 µg/mL and the MIC90 [9] was 2 µg/mL. The MIC50 (Prevotella intermedia) was 4 µg/mL, the MIC90 (Prevotella intermedia) was 16 µg/mL and the MIC50 (Prevotella buccae [10]) was 4 µg/mL. It also gave an MIC90 (Prevotella buccae [10]) of 16 µg/mL, an Activity (Bacteroides fragilis) of 63% and an Activity (Prevotella bivia [11]) of 81%.
Compound `CCN1CCN(C(=O)N[C@@H](C(=O)N[C@@H]2C(=O)N3[C@@H]2SC(C)(C)[C@@H]3C(=O)O)c2ccccc2)C(=O)C1=O` [PIPERACILLIN] has an Activity [12] of 100%, an Activity (Finegoldia magna [13]) of 97% and an Activity [14] of 93%. The Activity (Prevotella bivia [15]) was 0%, the MIC (Parvimonas micra) was 0.03 µg/mL and the MIC50 (Parvimonas micra) was 0.03 µg/mL. The MIC90 (Parvimonas micra) was 2 µg/mL, the MIC50 [16] was 0.12 µg/mL (≈ 0.232 µM) and the MIC90 [16] was 8 µg/mL (≈ 15.5 µM). The Activity (Clostridium septicum [17]) was 0%, the Activity (Fusobacterium nucleatum [18]) was 90% and the Activity [19] was 71%. The Activity (Clostridium tertium [20]) was 0%, the Activity [21] was 0% and the MIC50 [22] was 8 µg/mL. For the same compound, the MIC90 [22] was 32 µg/mL, the Activity (Prevotella buccae [23]) was 100% and the Activity (Clostridium tertium [24]) was 100%. For the same compound, the Activity (Prevotella bivia [25]) was 22%, the MIC50 (Clostridium septicum [26]) was 0.5 µg/mL and the MIC90 (Clostridium septicum [26]) was 2 µg/mL. The Activity [27] was 97% and the Activity [28] was 0%.
